TLR4-MyD88 BLA – inhibitors of human TLR4-MyD88 binding. O00206+Q99836. HeLa CL3-4 TLR4/MyD88 BLA complementation, FRET ratio. inhibition, % at 8.4 µM. 200,000 tested, 0.18% active; in the data active means inhibition above about 25%
NOD2 RIPK2 PPI – inhibitors of human NOD2-RIPK2 interaction. O43353. CHO BLA complementation NOD2-RIPK2, CCF4 ratio. inhibition, % at 4.98 µM. 360,000 tested, 0.38% active. AID 624267; in the data active means inhibition above about 21%
TLR9-MyD88 inh – inhibitors of human TLR9-MyD88 binding. Q9NR96+Q99836. CHO BLA complementation TLR9-MyD88, CCF4 FRET ratio. inhibition, % at 4.98 µM. 340,000 tested, 0.21% active. AID 504734;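 active means inhibition above the mean over all tested compounds plus 3 SD, cut at about 21% in these data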
B2AR ag – human beta-2 adrenergic receptor agonism by FAP | Am2.2-beta2AR cells, FAP receptor internalization, flow cytometry | response, % (concentration not given with the values) | 340,000 tested, 0.43% active;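 active means response above a set limit, near 3 SD of response in nonfluorescent compounds, cut at about 42% in these data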
Dynein transport – dynein cargo transport inhibition; 3617.4 mouse cells, GR-EGFP nuclear translocation imaging; test concentration mostly 20 µM; stimulated with dexamethasone, 1 µM; hits give low values; z-score, hits read low; 220,000 tested, 0.47% active;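 active means plate z-score of nuclear minus cytoplasmic receptor signal below a set negative limit, without overly bright fluorescence or cell loss, cut at about -3.5 in these data, passing the limit was not always enough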;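 further: z-score of nuclear minus cytoplasmic ring GR-EGFP intensity difference per well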
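medium = tetracycline-free induction medium containing charcoal-stripped FBS | probe or stimulus = dexamethasone, 1.0 µM final | timing = 48 h induction, then 1 h compound, then 30 min agonist, 37 °C | detection = automated 10x imaging of fixed Hoechst-stained cells | read-out basis = nuclear versus cytoplasmic GR-EGFP signal, averaged per well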
ABHD5 PLIN5 PPI – inhibitors of human ABHD5-perilipin-5 interaction | Q00G26+Q8WTS1 | Split G. princeps luciferase complementation, luminescence, 4 h | 360,000 tested, 0.78% active | inhibition, % at 4 µM;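 active means inhibition above the mean inhibition across every tested compound plus 3 SD, cut at about 22% in these data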
TLR9-MyD88 cf – confirmation of human TLR9-MyD88 binding inhibitors. shares compounds with TLR9-MyD88 inh. CHO TLR9/MyD88 BLA complementation, CCF4 FRET ratio. inhibition, % at 4.98 µM. 680 tested, 51% active. AID 540250;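 active means mean inhibition across three repeats above about 21% taken from the earlier screen, limit read from the data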;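 further: blue over green emission ratio reports constitutive TLR9 MyD88 association via BLA complementation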
Target sequence (Q9NR96 whole entry, looked up): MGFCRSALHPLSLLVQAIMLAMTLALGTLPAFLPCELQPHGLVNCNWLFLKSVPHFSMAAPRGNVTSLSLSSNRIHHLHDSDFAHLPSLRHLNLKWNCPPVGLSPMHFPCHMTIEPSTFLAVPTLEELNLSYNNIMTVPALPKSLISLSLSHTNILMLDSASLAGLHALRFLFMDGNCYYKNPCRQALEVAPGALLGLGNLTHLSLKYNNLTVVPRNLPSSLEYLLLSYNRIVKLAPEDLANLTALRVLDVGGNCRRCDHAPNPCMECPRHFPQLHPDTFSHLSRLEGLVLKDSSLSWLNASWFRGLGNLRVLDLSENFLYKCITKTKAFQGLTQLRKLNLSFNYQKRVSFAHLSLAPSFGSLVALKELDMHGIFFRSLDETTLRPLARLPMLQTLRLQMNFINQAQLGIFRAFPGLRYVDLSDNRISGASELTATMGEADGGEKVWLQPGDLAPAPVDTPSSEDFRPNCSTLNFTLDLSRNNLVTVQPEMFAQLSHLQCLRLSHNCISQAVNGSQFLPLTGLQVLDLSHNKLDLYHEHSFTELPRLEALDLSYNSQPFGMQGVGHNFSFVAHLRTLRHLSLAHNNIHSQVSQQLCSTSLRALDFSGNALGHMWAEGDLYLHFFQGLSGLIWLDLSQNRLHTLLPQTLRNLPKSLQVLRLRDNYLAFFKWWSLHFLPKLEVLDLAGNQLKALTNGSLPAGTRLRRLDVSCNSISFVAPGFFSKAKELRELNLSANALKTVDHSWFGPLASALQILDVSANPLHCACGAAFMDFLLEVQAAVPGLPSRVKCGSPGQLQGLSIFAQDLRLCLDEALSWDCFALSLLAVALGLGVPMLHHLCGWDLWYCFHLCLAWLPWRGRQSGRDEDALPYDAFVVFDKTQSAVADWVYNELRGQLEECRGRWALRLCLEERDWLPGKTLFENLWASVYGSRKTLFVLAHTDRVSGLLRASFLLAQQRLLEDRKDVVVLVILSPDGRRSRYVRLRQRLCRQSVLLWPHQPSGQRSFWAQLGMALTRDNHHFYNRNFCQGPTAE
BLA counter-1 – beta-lactamase reporter inhibition, counter-screen artifact; 680 tested, 7% active; shares compounds with TLR9-MyD88 inh; AID 540251; inhibition, % at 4.98 µM; CHO-BLA cells, CCF4 FRET ratio, BLA reporter;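 active means mean inhibition above a 50% cutoff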;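 further: counterscreen of TLR9-MyD88 hits on CMV-driven BLA in CHO-K1 cells; higher means less blue over green ratio so more BLA blockade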
TLR9 CHO cytotox – counter-screen for TLR9-MyD88 inhibitors: cytotoxicity in CHO cells; 680 tested, 39% active; luminescence; shares compounds with TLR9-MyD88 inh; inhibition, % at 4.98 µM; in the data active means inhibition above about 11%
ABHD5-PLIN5 conf – confirmation of human ABHD5-PLIN5 interaction inhibitors. shares compounds with ABHD5 PLIN5 PPI. biochemical ABHD5-PLIN5 interaction, luminescence. inhibition, % at 4 µM. 2,200 tested, 67% active; in the data active means inhibition above about 23%
HNF4 split-luc – HNF4 split-luciferase signal hit, counter-screen | shares compounds with ABHD5 PLIN5 PPI | HNF4 dimerization, luminescence, biochemical | inhibition, % at 4 µM | 2,200 tested, 77% active | AID 651674;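 active means mean inhibition across replicate wells exceeding the computed hit threshold, cut at about 13% in these data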;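 further: light from luciferase halves that rejoin when HNF4 fusion proteins dimerize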
NOD2-RIPK2 conf – NOD2-RIPK2 interaction inhibition confirmed | 1,200 tested, 70% active | inhibition, % at 4.98 µM | shares compounds with NOD2 RIPK2 PPI | CHO cells, NOD2-RIPK2 BLA complementation, CCF4 FRET;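 active means mean inhibition across replicates above a set limit taken from the earlier primary screen, cut at about 21% in these data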
BLA counter-2 – hits BLA reporter in NOD2-RIPK2 inhibitor counterscreen | shares compounds with NOD2 RIPK2 PPI | CHO BLA reporter, CCF4 FRET ratio | inhibition, % at 4.98 µM | 1,200 tested, 57% active;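 active means mean inhibition above the low-control mean inhibition plus three low-control SD, cut at about 11% in these data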
Hits are given with their value; - = inactive; . = not tested or not shown; ! = not active in a repeat. Compounds with a hit are over-represented: about 1.6% of the library has one in this group of screens.

SMILES | TLR4-MyD88 BLA | NOD2 RIPK2 PPI | TLR9-MyD88 inh | B2AR ag | Dynein transport | ABHD5 PLIN5 PPI | TLR9-MyD88 cf | BLA counter-1 | TLR9 CHO cytotox | NOD2-RIPK2 conf | BLA counter-2 | others
COc1cc(/C=C/C(O)=C/C(=O)/C=C/c2ccc(O)cc2)ccc1O | . | 49 | 34 | - | . | - | 25 | - | - | 57 | 56
CN(C)c1cc(Nc2ccc(O)cc2)c([N+](=O)[O-])c2nonc12 | . | - | - | - | - | - | . | . | . | . | .
CN(CCO)c1cc(Sc2nc3ccccc3s2)c2nonc2c1[N+](=O)[O-] | - | 91 | 47 | 99 | - | 49 | 67 | - | 99 | 98 | 33 | ABHD5-PLIN5 conf=80;HNF4 split-luc=114
O=[N+]([O-])c1c(Nc2ccc(O)cc2)cc(Cl)c2nonc12 | . | 122 | 49 | 81 | . | 58 | 60 | - | 97 | 120 | 25 | ABHD5-PLIN5 conf=83;HNF4 split-luc=101
CCOc1ccccc1NC(=O)COC(=O)COc1cccc2c1OC(C)(C)C2 | . | - | - | . | . | - | . | . | . | . | .
CCN(C(=O)COC(=O)c1cccc(S(=O)(=O)N(C)C)c1)c1c(N)n(Cc2ccccc2)c(=O)[nH]c1=O | . | - | - | - | . | - | . | . | . | . | .
O=C(NC1CC1)c1ccc(-c2ccc3nccn3c2)cc1 | . | - | . | . | . | - | . | . | . | . | .
CCCCCNC(=O)C(c1ccnc2ccccc12)n1c(=O)c(-c2ccccc2)nc2ccccc21 (configuration not stated) | . | - | . | . | . | - | . | . | . | . | .
O=C(NCc1ccccc1)C1C(c2ccccc2)=Nc2ccccc2N1C(=O)c1ccncc1 (configuration not stated) | . | - | . | . | . | - | . | . | . | . | .
COCCn1c2nc(=O)n(-c3ccccc3)c(=O)c-2nc2ccccc21 | . | 36 | 23 | . | . | - | - | - | - | 32 | 32
CCOc1ccc2nc(SCC(=O)NNC(=O)c3ccco3)c(C)cc2c1 | . | - | - | - | . | - | . | . | . | . | .
O=C(O)c1cc(-c2ccco2)[nH]n1 | - | - | - | - | - | - | . | . | . | . | .
COc1cc2ccc(=O)oc2c(O[C@@H]2O[C@H](CO)[C@@H](O)[C@H](O)[C@H]2O)c1O | . | 45 | 40 | - | . | - | 24! | - | - | 49 | 59
O=c1c2cc(F)ccc2sn1-c1ccccc1 | . | 48 | 40 | - | . | 99 | 36 | - | 97 | 50 | 12
O=c1[nH]c2cc3c(cc2cc1CN(CCc1ccccc1)Cc1nnnn1CC1CCCO1)OCO3 (configuration not stated) | - | - | - | - | - | - | . | . | . | . | .
CC(=O)N(C1=C(Cl)C(=O)c2ccccc2C1=O)C1CCCCC1 | . | 54 | 49 | 64 | -6 | 33 | 78 | - | 100 | 92 | 34 | ABHD5-PLIN5 conf=84;HNF4 split-luc=110
Oc1c(Cl)cc(Cl)cc1/C=N/NC(=S)NC1CC2C=CC1C2 (configuration not stated) | . | 49 | 24 | - | - | - | 24 | - | 17 | 43 | 62
O=C(NCc1cc(C(F)(F)F)ccc1Cl)c1cccc2c1C(=O)c1ccc(N3CCC(N4CCCCC4)CC3)cc1S2(=O)=O | . | 61 | 47 | . | . | - | 43 | 52 | 24 | 69 | 68
O=[N+]([O-])c1ccc(N(c2ccccc2)c2ccccc2)cc1 | - | 58 | 39 | - | - | - | 32 | - | - | 62 | 61
CC(=O)c1sc(NC(=O)CCc2ccccc2)nc1C | . | - | - | . | . | - | . | . | . | . | .
Cc1ccccc1C(=O)Nc1nnc([C@@H]2C[C@H](O)[C@@H](CO)O2)s1 | . | - | . | . | . | - | . | . | . | . | .
CCOc1ccc2cc(/C=C/C(=O)c3ccco3)c(Cl)nc2c1 | 36 | 27 | 29 | - | - | 25 | - | - | - | - | - | ABHD5-PLIN5 conf=71;HNF4 split-luc=56
COc1ccc2ccccc2c1/C=N/NC(=O)c1sc(N)c(C#N)c1C | - | 22 | 21 | - | - | - | - | - | - | - | -
Oc1ccc(/C=C/c2ccc3cccc(O)c3n2)cc1Br | . | 27 | 27 | - | . | - | - | - | - | 39 | 47
COc1ccc(NC(=O)C(c2ccccc2F)n2c(=O)c(-c3ccco3)nc3ccccc32)cc1 (configuration not stated) | . | - | . | . | . | - | . | . | . | . | .
SMILES | TLR4-MyD88 BLA | NOD2 RIPK2 PPI | TLR9-MyD88 inh | B2AR ag | Dynein transport | ABHD5 PLIN5 PPI | TLR9-MyD88 cf | BLA counter-1 | TLR9 CHO cytotox | NOD2-RIPK2 conf | BLA counter-2 | others
O=C1C=CC2(O[C@H](c3ccccc3)[C@@H](c3ccccc3)O2)[C@H](Sc2ccccc2O)C1 | . | 92 | 40 | 42 | . | 94 | 38 | - | 100 | 91 | 40
CCn1c(=O)c([N+](=O)[O-])c(NCCN(C)C)c2ccccc21 | - | - | - | - | - | - | . | . | . | . | .
Nc1cccc2c1C(=O)N(C(=O)c1cccc(S(=O)(=O)N3CCCC3)c1)C2=O | - | 22 | 23 | - | - | - | - | - | - | 28 | 35
CC(C)(C)NC(=O)C(c1cccc2ccccc12)n1c(=O)c(-c2ccccc2)nc2ccccc21 (configuration not stated) | . | - | . | . | . | - | . | . | . | . | .
O=C(COC(=O)COc1ccccc1F)NCc1ccco1 | . | - | - | - | . | - | . | . | . | . | .
O=C1/C(=C/c2ccccn2)COc2ccccc21 | - | - | - | - | - | - | . | . | . | . | .
CCCC(=O)OCCNc1cc(Sc2nc3ccccc3[nH]2)c2nonc2c1[N+](=O)[O-] | - | 75 | 32 | - | - | 50 | 68 | - | 98 | 92 | 43 | ABHD5-PLIN5 conf=61;HNF4 split-luc=110
O=C1C=CC2(C=C1)O[C@H](Cc1ccccc1)[C@@H](Cc1ccccc1)O2 | . | 89 | 26 | - | . | 98 | 39 | - | 99 | 91 | 29 | ABHD5-PLIN5 conf=103;HNF4 split-luc=109
COc1ccc(-c2cc3ccc(O)cc3oc2=O)cc1OC | . | 52 | 40 | - | . | - | 28 | - | - | 56 | 60
C=CCn1c(O)c(C2=c3ccccc3=NC2=O)c2ccccc21 | . | 77 | 21 | - | . | 90 | 27 | - | 98 | 80 | - | ABHD5-PLIN5 conf=85;HNF4 split-luc=107
Cc1ccccc1Oc1ccc2c(c1)[C@@H]1C[C@H](N(C)C(=O)c3cccnc3)[C@H]([C@H](C)O)C(=O)N1CC2 | . | - | - | . | . | - | . | . | . | . | .
Cc1noc(C)c1-c1ccc(C(=O)NCCc2ccccc2)c2occc12 | . | - | . | . | . | - | . | . | . | . | .

Assay outcomes (PubChem BioAssay)
